Data as given in ChEMBL document CHEMBL1255475, “Mutant prevention concentrations of four carbapenems against gram-negative rods” (2010).
In brackets after ≈: the same amount, converted by molar mass.

How the values were obtained:
Assay type in all cases: functional
Acinetobacter baumannii [1] = assay: Antibacterial activity against Acinetobacter baumannii A931 assessed as mutant prevention concentration after overnight incubation
Acinetobacter baumannii [2] = assay: Antibacterial activity against Acinetobacter baumannii A897 assessed as mutant prevention concentration after overnight incubation
Acinetobacter baumannii [3] = assay: Antibacterial activity against Acinetobacter baumannii A890 assessed as mutant prevention concentration after overnight incubation
Klebsiella pneumoniae [4] = assay: Antibacterial activity against beta-lactamase-negative Klebsiella pneumoniae E362 assessed as mutant prevention concentration after overnight incubation
Klebsiella pneumoniae [5] = assay: Antibacterial activity against beta-lactamase-positive ESBL-negative Klebsiella pneumoniae E509 assessed as mutant prevention concentration after overnight incubation
Outline: (§1)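 Overnight growth on blood trypticase soy agar (35°C, air) was resuspended in 0.9% saline and counted on drug-free Mueller-Hinton agar. […] Colonies were retested by agar dilution to confirm mutants. MPC was the lowest concentration preventing resistant-mutant growth.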

Klebsiella pneumoniae [6] = assay: Antibacterial activity against beta-lactamase-positive ESBL-positive Klebsiella pneumoniae E475 assessed as mutant prevention concentration after overnight incubation; outline: as §1
Klebsiella pneumoniae [7] = assay: Antibacterial activity against beta-lactamase-positive ESBL-negative Klebsiella pneumoniae E477 assessed as mutant prevention concentration after overnight incubation; outline: as §1
Klebsiella pneumoniae [8] = assay: Antibacterial activity against beta-lactamase-negative Klebsiella pneumoniae E420 assessed as mutant prevention concentration after overnight incubation; outline: as §1
Klebsiella pneumoniae [9] = assay: Antibacterial activity against beta-lactamase-positive ESBL-positive Klebsiella pneumoniae E453 assessed as mutant prevention concentration after overnight incubation; outline: as §1
Klebsiella pneumoniae [10] = assay: Antibacterial activity against beta-lactamase-positive ESBL-negative Klebsiella pneumoniae E511 assessed as mutant prevention concentration after overnight incubation; outline: as §1
Pseudomonas aeruginosa [11] = assay: Antibacterial activity against Pseudomonas aeruginosa P332 assessed as mutant prevention concentration after overnight incubation
Pseudomonas aeruginosa [12] = assay: Antibacterial activity against Pseudomonas aeruginosa P369 assessed as mutant prevention concentration after overnight incubation
Pseudomonas aeruginosa [13] = assay: Antibacterial activity against Pseudomonas aeruginosa P373 assessed as mutant prevention concentration after overnight incubation
Pseudomonas aeruginosa [14] = assay: Antibacterial activity against Pseudomonas aeruginosa P322 assessed as mutant prevention concentration after overnight incubation
Pseudomonas aeruginosa [15] = assay: Antibacterial activity against Pseudomonas aeruginosa P334 assessed as mutant prevention concentration after overnight incubation
Pseudomonas aeruginosa [16] = assay: Antibacterial activity against Pseudomonas aeruginosa P340 assessed as mutant prevention concentration after overnight incubation
Pseudomonas aeruginosa [17] = assay: Antibacterial activity against Pseudomonas aeruginosa P370 assessed as mutant prevention concentration after overnight incubation
Pseudomonas aeruginosa [18] = assay: Antibacterial activity against Pseudomonas aeruginosa P341 assessed as mutant prevention concentration after overnight incubation
Pseudomonas aeruginosa [19] = assay: Antibacterial activity against Pseudomonas aeruginosa P358 assessed as mutant prevention concentration after overnight incubation
Pseudomonas aeruginosa [20] = assay: Antibacterial activity against Pseudomonas aeruginosa P326 assessed as mutant prevention concentration after overnight incubation
Acinetobacter baumannii [21] = assay: Antibacterial activity against Acinetobacter baumannii A910 assessed as mutant prevention concentration after overnight incubation
Acinetobacter baumannii [22] = assay: Antibacterial activity against Acinetobacter baumannii A884 assessed as mutant prevention concentration after overnight incubation
Acinetobacter baumannii [23] = assay: Antibacterial activity against Acinetobacter baumannii A896 assessed as mutant prevention concentration after overnight incubation
Acinetobacter baumannii [24] = assay: Antibacterial activity against Acinetobacter baumannii A908 assessed as mutant prevention concentration after overnight incubation
Escherichia coli [25] = assay: Antibacterial activity against beta-lactamase-negative Escherichia coli E344 assessed as mutant prevention concentration after overnight incubation
Escherichia coli [26] = assay: Antibacterial activity against beta-lactamase-positive ESBL-positive Escherichia coli E458 assessed as mutant prevention concentration after overnight incubation; outline: as §1
Escherichia coli [27] = assay: Antibacterial activity against beta-lactamase-positive ESBL-negative Escherichia coli E412 assessed as mutant prevention concentration after overnight incubation; outline: as §1
Escherichia coli [28] = assay: Antibacterial activity against beta-lactamase-negative Escherichia coli E425 assessed as mutant prevention concentration after overnight incubation
Escherichia coli [29] = assay: Antibacterial activity against beta-lactamase-positive ESBL-positive Escherichia coli E451 assessed as mutant prevention concentration after overnight incubation; outline: as §1
Klebsiella pneumoniae [30] = assay: Antibacterial activity against beta-lactamase-negative Klebsiella pneumoniae E357 assessed as mutant prevention concentration after overnight incubation
Klebsiella pneumoniae [31] = assay: Antibacterial activity against beta-lactamase-negative Klebsiella pneumoniae E360 assessed as mutant prevention concentration after overnight incubation
Klebsiella pneumoniae [32] = assay: Antibacterial activity against beta-lactamase-negative Klebsiella pneumoniae E419 assessed as mutant prevention concentration after overnight incubation; outline: as §1
Escherichia coli [33] = assay: Antibacterial activity against beta-lactamase-negative Escherichia coli E345 incubated up to 7 days by agar dilution method; conditions: E345, 168 h
Klebsiella pneumoniae [34] = assay: Antibacterial activity against beta-lactamase-positive ESBL-positive Klebsiella pneumoniae E475 incubated up to 7 days by agar dilution method; conditions: E475, 168 h
Klebsiella pneumoniae [35] = assay: Antibacterial activity against beta-lactamase-positive ESBL-positive Klebsiella pneumoniae E453 incubated up to 7 days by agar dilution method; conditions: E453, 168 h
Outline: (§2)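 MIC by CLSI agar dilution, with quality-control strains in each run. Beta-lactamase status was set by 30 μg cefazolin Kirby-Bauer disk diffusion. ESBL status was set by cefotaxime and ceftazidime disks (30 μg) with and without clavulanic acid (10 μg).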

Klebsiella pneumoniae [36] = assay: Antibacterial activity against beta-lactamase-positive ESBL-positive Klebsiella pneumoniae E457 incubated up to 7 days by agar dilution method; conditions: E457, 168 h; outline: as §2
Klebsiella pneumoniae [37] = assay: Antibacterial activity against beta-lactamase-positive ESBL-negative Klebsiella pneumoniae E507 incubated up to 7 days by agar dilution method; conditions: E507, 168 h
Outline: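 MPC determination: overnight cultures on blood trypticase soy agar at 35°C in air were resuspended in 0.9% saline, and CFU were counted on drug-free Mueller-Hinton agar. […] Growth was retested by agar dilution to confirm mutants. MPC was the lowest concentration preventing resistant-mutant growth.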

Escherichia coli [38] = assay: Antibacterial activity against beta-lactamase-negative Escherichia coli E348 incubated up to 7 days by agar dilution method; conditions: E348, 168 h
Escherichia coli [39] = assay: Antibacterial activity against beta-lactamase-negative Escherichia coli E409 […] by agar dilution method
Escherichia coli [40] = assay: Antibacterial activity against beta-lactamase-positive ESBL-negative Escherichia coli E415 incubated up to 7 days by agar dilution method; conditions: E415, 168 h; outline: as §2
Escherichia coli [41] = assay: Antibacterial activity against beta-lactamase-positive ESBL-negative Escherichia coli E437 incubated up to 7 days by agar dilution method; conditions: E437, 168 h; outline: as §2
Escherichia coli [42] = assay: Antibacterial activity against beta-lactamase-positive ESBL-positive Escherichia coli E452 incubated up to 7 days by agar dilution method; conditions: E452, 168 h; outline: as §2
Escherichia coli [43] = assay: Antibacterial activity against beta-lactamase-positive ESBL-negative Escherichia coli E430 incubated up to 7 days by agar dilution method; conditions: E430, 168 h; outline: as §2
Escherichia coli [44] = assay: Antibacterial activity against beta-lactamase-positive ESBL-positive Escherichia coli E459 incubated up to 7 days by agar dilution method; conditions: E459, 168 h; outline: as §2
Escherichia coli [45] = assay: Antibacterial activity against beta-lactamase-positive ESBL-positive Escherichia coli E451 incubated up to 7 days by agar dilution method; conditions: E451, 168 h; outline: as §2
Klebsiella pneumoniae [46] = assay: Antibacterial activity against beta-lactamase-negative Klebsiella pneumoniae E359 incubated up to 7 days by agar dilution method; conditions: E359, 168 h

Which results are given for `C[C@@H](O)[C@H]1C(=O)N2C(C(=O)O)=C(SCCNC=N)C[C@H]12` [IMIPENEM ANHYDROUS]?
MPC (Acinetobacter baumannii [1]): 1 µg/mL; MPC (Acinetobacter baumannii [2]): 1 µg/mL; MPC (Acinetobacter baumannii [3]): 1 µg/mL; MPC (Klebsiella pneumoniae [4]): 1 µg/mL; MPC (Klebsiella pneumoniae [5]): >32 µg/mL; MPC (Klebsiella pneumoniae [6]): 16 µg/mL; MPC (Klebsiella pneumoniae [7]): 32 µg/mL; MPC (Klebsiella pneumoniae [8]): 0.25 µg/mL; MPC (Klebsiella pneumoniae [9]): 0.5 µg/mL; MPC (Klebsiella pneumoniae [10]): 64 µg/mL; MPC (Pseudomonas aeruginosa [11]): 16 µg/mL; MPC (Pseudomonas aeruginosa [12]): 32 µg/mL; MPC (Pseudomonas aeruginosa [13]): 32 µg/mL; MPC (Pseudomonas aeruginosa [14]): 32 µg/mL; MPC (Pseudomonas aeruginosa [15]): 16 µg/mL; MPC (Pseudomonas aeruginosa [16]): 2 µg/mL; MPC (Pseudomonas aeruginosa [17]): 16 µg/mL; MPC (Pseudomonas aeruginosa [18]): 32 µg/mL; MPC (Pseudomonas aeruginosa [19]): 128 µg/mL; MPC (Pseudomonas aeruginosa [20]): 32 µg/mL; MPC (Acinetobacter baumannii [21]): 8 µg/mL; MPC (Acinetobacter baumannii [22]): 4 µg/mL; MPC (Acinetobacter baumannii [23]): 1 µg/mL; MPC (Acinetobacter baumannii [24]): 1 µg/mL; MPC (Escherichia coli [25]): 0.5 µg/mL; MPC (Escherichia coli [26]): 0.5 µg/mL; MPC (Escherichia coli [27]): 1 µg/mL; MPC (Escherichia coli [28]): 0.5 µg/mL; MPC (Escherichia coli [29]): 0.5 µg/mL; MPC (Klebsiella pneumoniae [30]): 1 µg/mL; MPC (Klebsiella pneumoniae [31]): 1 µg/mL; MPC (Klebsiella pneumoniae [32]): 1 µg/mL

Which MIC (Escherichia coli [33]) does the source give for `C[C@@H](O)[C@H]1C(=O)N2C(C(=O)O)=C(S[C@@H]3CN[C@H](C(=O)N(C)C)C3)[C@H](C)[C@H]12` [MEROPENEM] here?
The MIC was 0.03 µg/mL (≈ 0.0782 µM).

And the MIC (Klebsiella pneumoniae [34])?
Its MIC is 4 µg/mL (≈ 10.4 µM).

And the MIC (Klebsiella pneumoniae [35])?
The MIC was 0.06 µg/mL (≈ 0.156 µM).

And the MIC (Klebsiella pneumoniae [36])?
The MIC was 0.06 µg/mL (≈ 0.156 µM).

What about the MIC (Klebsiella pneumoniae [37]) of the same molecule?
The MIC was 4 µg/mL (≈ 10.4 µM).

What about the MIC (Escherichia coli [38]) of the same molecule?
Its MIC is 0.03 µg/mL (≈ 0.0782 µM).

What about the MIC (Escherichia coli [39]) of the same molecule?
The MIC was 0.03 µg/mL (≈ 0.0782 µM).

And the MIC (Escherichia coli [40])?
The MIC was 0.06 µg/mL (≈ 0.156 µM).

What about the MIC (Escherichia coli [41]) of the same molecule?
Its MIC is 0.06 µg/mL (≈ 0.156 µM).

And the MIC (Escherichia coli [42])?
Its MIC is 0.03 µg/mL (≈ 0.0782 µM).

What about the MIC (Escherichia coli [43]) of the same molecule?
Its MIC is 0.03 µg/mL (≈ 0.0782 µM).

And the MIC (Escherichia coli [44])?
The MIC was 0.03 µg/mL (≈ 0.0782 µM).

And the MIC (Escherichia coli [45])?
Its MIC is 0.03 µg/mL (≈ 0.0782 µM).

And the MIC (Klebsiella pneumoniae [46])?
The MIC was 0.06 µg/mL (≈ 0.156 µM).

And the MPC (Acinetobacter baumannii [1])?
The MPC was 4 µg/mL.

And the MPC (Acinetobacter baumannii [2])?
Its MPC is 1 µg/mL.

What about the MPC (Acinetobacter baumannii [3]) of the same molecule?
Its MPC is 1 µg/mL.

And the MPC (Klebsiella pneumoniae [4])?
The MPC was 0.125 µg/mL.

What about the MPC (Klebsiella pneumoniae [5]) of the same molecule?
Its MPC is >64 µg/mL.

What about the MPC (Klebsiella pneumoniae [6]) of the same molecule?
The MPC was 32 µg/mL.

And the MPC (Klebsiella pneumoniae [7])?
The MPC was 8 µg/mL.

And the MPC (Klebsiella pneumoniae [8])?
Its MPC is 0.06 µg/mL.

What about the MPC (Klebsiella pneumoniae [9]) of the same molecule?
Its MPC is 0.5 µg/mL.

And the MPC (Klebsiella pneumoniae [10])?
The MPC was 64 µg/mL.

What about the MPC (Pseudomonas aeruginosa [11]) of the same molecule?
The MPC was 32 µg/mL.

What about the MPC (Pseudomonas aeruginosa [12]) of the same molecule?
Its MPC is >4 µg/mL.

What about the MPC (Pseudomonas aeruginosa [13]) of the same molecule?
Its MPC is >8 µg/mL.

What about the MPC (Pseudomonas aeruginosa [14]) of the same molecule?
The MPC was 16 µg/mL.

And the MPC (Pseudomonas aeruginosa [15])?
The MPC was >4 µg/mL.

And the MPC (Pseudomonas aeruginosa [16])?
Its MPC is 4 µg/mL.

And the MPC (Pseudomonas aeruginosa [17])?
Its MPC is >4 µg/mL.

What about the MPC (Pseudomonas aeruginosa [18]) of the same molecule?
Its MPC is 8 µg/mL.

What about the MPC (Pseudomonas aeruginosa [19]) of the same molecule?
Its MPC is 32 µg/mL.

What about the MPC (Pseudomonas aeruginosa [20]) of the same molecule?
The MPC was 64 µg/mL.

What about the MPC (Acinetobacter baumannii [21]) of the same molecule?
The MPC was 4 µg/mL.

And the MPC (Acinetobacter baumannii [22])?
Its MPC is 8 µg/mL.

What about the MPC (Acinetobacter baumannii [23]) of the same molecule?
Its MPC is 4 µg/mL.

What about the MPC (Acinetobacter baumannii [24]) of the same molecule?
Its MPC is 4 µg/mL.

What about the MPC (Escherichia coli [25]) of the same molecule?
Its MPC is 0.03 µg/mL.

And the MPC (Escherichia coli [26])?
The MPC was 0.125 µg/mL.

What about the MPC (Escherichia coli [27]) of the same molecule?
The MPC was 0.25 µg/mL.

And the MPC (Escherichia coli [28])?
Its MPC is 0.06 µg/mL.

And the MPC (Escherichia coli [29])?
Its MPC is 0.06 µg/mL.

And the MPC (Klebsiella pneumoniae [30])?
The MPC was 0.125 µg/mL.

And the MPC (Klebsiella pneumoniae [31])?
The MPC was 0.125 µg/mL.

What about the MPC (Klebsiella pneumoniae [32]) of the same molecule?
Its MPC is 0.125 µg/mL.
